The values below come from ChEMBL document CHEMBL2176995, “An oral sphingosine 1-phosphate receptor 1 (S1P(1)) antagonist prodrug with efficacy in vivo: discovery, synthesis, and evaluation” (J Med Chem, 2012).

pEC50, pIC50, pKd: −log10 of the molar value. In brackets after ≈: the same amount, converted by molar mass. Activity calls are given as the source filed them. No cut-off for these calls is given here.

In data set [1] the target is T1, Sphingosine 1-phosphate receptor 1 (Homo sapiens, UniProt P21453). The experiment in a line: Antagonist activity at human S1P1R receptor expressed in CHO cell membranes by [35S]GTPgamma binding assay. It counts as functional. The gist of the method: (§1)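 Membranes from CHO clones stably expressing human S1P1 (1−5 μg/well), with S1P2–S1P5 handled comparably. Compound preincubated 15 min, then S1P (4 nM final) and GTPγ³⁵S (0.2 nM final) added. Shaken 120 min at room temperature, then SPA counting. Eight concentrations in duplicate; IC₅₀ from curve fit, mean of ≥3 determinations ± SEM.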

Data set [2] deals with Rattus norvegicus. Nature of the data set: Reduction in peripheral blood lymphocytes in Lewis rat assessed as remaining circulating lymphocytes level at 100 mg/kg, po administered as single dose measured 14 hrs post dose by automated hematology analyzer. It counts as functional. In short, it runs like this:
(§2)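 Male Lewis rats receive a single oral dose of compound or vehicle, freshly made in 30% PEG200/buffer. Blood (<200 μL) is drawn by sublingual puncture under isoflurane 5% v/v at baseline and later time points. Lymphocytes are counted on an automated hematology analyzer, and each animal's change is expressed as percent of its own pre-treatment baseline.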

Data set [3] concerns Rattus norvegicus. Nature of the data set: Reduction in peripheral blood lymphocytes in Lewis rat assessed as remaining circulating lymphocytes level at 100 mg/kg, po administered as single dose measured 24 hrs post dose by automated hematology analyzer. In kind it is functional. In short, it runs like this: as §2
Data set [4] concerns Rattus norvegicus. The experiment in a line: Reduction in peripheral blood lymphocytes in Lewis rat assessed as remaining circulating lymphocytes level at 100 mg/kg, po administered as single dose measured 14 to 48 hrs post dose by automated hematology analyzer.
A short description of data set [5]: Solubility in pH 6.8 buffer. It counts as physicochemical.
The test system of data set [6] is Rattus norvegicus. The experiment in a line: Reduction in peripheral blood lymphocytes in Lewis rat assessed as remaining circulating lymphocytes level at 30 mg/kg, po administered as single dose measured 14 hrs post dose by automated hematology analyzer. It counts as functional. In short, it runs like this: as §2
The subject of data set [7] is Rattus norvegicus. The experiment in a line: Reduction in peripheral blood lymphocytes in Lewis rat assessed as remaining circulating lymphocytes level at 30 mg/kg, po administered as single dose measured 24 hrs post dose by automated hematology analyzer. It counts as functional. In short, it runs like this:
as §2

The test system of data set [8] is Rattus norvegicus. Nature of the data set: Reduction in peripheral blood lymphocytes in Lewis rat assessed as remaining circulating lymphocytes level at 100 mg/kg, po administered as single dose measured 12 hrs post dose by automated hematology analyzer. In kind it is functional. In short, it runs like this:
as §2

The subject of data set [9] is Rattus norvegicus. The experiment in a line: Increase in allograft survival in stringent Dark Agouti to Lewis rat heterotopic vascular heart allotransplantation model assessed as allograft mean survival time at 10 mg/kg, po bid (reference value: 6 days). It counts as functional. The gist of the method:
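Hearts from DA donors were transplanted into Lewis recipients, with dosing starting 3 days pre-transplant. The PKC inhibitor was given po b.i.d., mixed in D-glucose and dissolved in PEG400, distilled water and 0.1 M aqueous HCl. Vehicle controls were dosed po b.i.d. Endpoint was graft survival to rejection or predefined termination, reported as median days. Histology used H&E and trichrome with acute rejection scoring.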

For data set [10], the system named is Rattus norvegicus. Nature of the data set: Increase in allograft survival in stringent Dark Agouti to Lewis rat heterotopic vascular heart allotransplantation model assessed as allograft mean survival time at 0.1 mg/kg, po qd co-treated with 0.3 mg/kg, qd everolimus. It counts as functional.
Data set [11] relates to Rattus norvegicus. The experiment in a line: Increase in allograft survival in stringent Dark Agouti to Lewis rat heterotopic vascular heart allotransplantation model assessed as allograft mean survival time at 0.1 mg/kg, po qd co-treated with 10 mg/kg, po bid sotrastaurin. It counts as functional.
The subject of data set [12] is Rattus norvegicus. The experiment in a line: Increase in allograft survival in stringent Dark Agouti to Lewis rat heterotopic vascular heart allotransplantation model assessed as allograft mean survival time at 0.3 mg/kg, po qd (reference value: 6 days). In kind it is functional.
In data set [13] the target is T2, Sphingosine 1-phosphate receptor 4 (Homo sapiens, UniProt O95977).
T2 sequence (O95977 whole entry): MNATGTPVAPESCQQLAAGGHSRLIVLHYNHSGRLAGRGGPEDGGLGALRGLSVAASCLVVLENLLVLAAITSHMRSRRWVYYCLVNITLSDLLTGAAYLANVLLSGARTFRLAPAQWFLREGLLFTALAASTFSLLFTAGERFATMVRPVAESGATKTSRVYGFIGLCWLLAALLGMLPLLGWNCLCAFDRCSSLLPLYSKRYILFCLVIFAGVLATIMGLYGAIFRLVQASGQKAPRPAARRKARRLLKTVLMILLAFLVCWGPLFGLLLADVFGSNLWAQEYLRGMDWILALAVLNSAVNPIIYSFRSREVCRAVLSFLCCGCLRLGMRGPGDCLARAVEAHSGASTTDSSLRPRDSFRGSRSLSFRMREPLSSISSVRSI
Nature of the data set: Agonist activity at human S1P4R receptor expressed in CHO cell membranes by [35S]GTPgamma binding assay. In kind it is functional.

Data set [14] addresses T2, Sphingosine 1-phosphate receptor 4. Nature of the data set: Antagonist activity at human S1P4R receptor expressed in CHO cell membranes by [35S]GTPgamma binding assay. It counts as functional. The gist of the method:
as §1

Data set [15] concerns the target T1, Sphingosine 1-phosphate receptor 1. The experiment in a line: Competitive binding affinity to human S1P1R receptor expressed in CHO cell membranes by Schild plot analysis.
For data set [16], the target named is T3, Sphingosine 1-phosphate receptor 3 (Homo sapiens, UniProt Q99500). The experiment in a line: Antagonist activity at human S1P3R receptor expressed in CHO cell membranes by [35S]GTPgamma binding assay. It counts as functional. The gist of the method:
as §1

For data set [17], the target named is T3, Sphingosine 1-phosphate receptor 3. Nature of the data set: Agonist activity at human S1P3R receptor expressed in CHO cell membranes by [35S]GTPgamma binding assay. In kind it is functional.
The target in data set [18] is T4, Sphingosine 1-phosphate receptor 2 (Homo sapiens, UniProt O95136). Nature of the data set: Antagonist activity at human S1P2R receptor expressed in CHO cell membranes by [35S]GTPgamma binding assay. In kind it is functional. In short, it runs like this: as §1
Data set [19] deals with T5, Sphingosine 1-phosphate receptor 5 (Homo sapiens, UniProt Q9H228). The experiment in a line: Agonist activity at human S1P5R receptor expressed in CHO cell membranes by [35S]GTPgamma binding assay. It counts as functional.
The target of data set [20] is T1, Sphingosine 1-phosphate receptor 1. The experiment in a line: Agonist activity at human S1P1R receptor expressed in CHO cell membranes by [35S]GTPgamma binding assay. In kind it is functional.
Data set [21] deals with T4, Sphingosine 1-phosphate receptor 2. The experiment in a line: Agonist activity at human S1P2R receptor expressed in CHO cell membranes by [35S]GTPgamma binding assay. It counts as functional.
For data set [22], the target named is T5, Sphingosine 1-phosphate receptor 5. Nature of the data set: Antagonist activity at human S1P5R receptor expressed in CHO cell membranes by [35S]GTPgamma binding assay. It counts as functional. In short, it runs like this: as §1
The test system of data set [23] is Rattus norvegicus. Nature of the data set: Reduction in peripheral blood lymphocytes in Lewis rat assessed as remaining circulating lymphocytes level at 100 mg/kg, po administered as single dose measured 8 hrs post dose by automated hematology analyzer. It counts as functional. In short, it runs like this:
as §2

T1 sequence (P21453 whole entry): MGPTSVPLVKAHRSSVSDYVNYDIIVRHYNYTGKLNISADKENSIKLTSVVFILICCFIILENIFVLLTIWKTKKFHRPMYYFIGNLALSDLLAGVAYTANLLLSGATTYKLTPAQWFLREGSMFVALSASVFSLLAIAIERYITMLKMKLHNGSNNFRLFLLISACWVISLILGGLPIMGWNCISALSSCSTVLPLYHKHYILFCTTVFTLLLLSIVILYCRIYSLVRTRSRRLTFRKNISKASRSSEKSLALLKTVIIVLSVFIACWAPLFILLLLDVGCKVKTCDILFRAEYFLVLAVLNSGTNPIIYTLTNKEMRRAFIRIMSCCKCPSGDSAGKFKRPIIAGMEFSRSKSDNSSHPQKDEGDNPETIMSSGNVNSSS
T3 sequence (Q99500 whole entry): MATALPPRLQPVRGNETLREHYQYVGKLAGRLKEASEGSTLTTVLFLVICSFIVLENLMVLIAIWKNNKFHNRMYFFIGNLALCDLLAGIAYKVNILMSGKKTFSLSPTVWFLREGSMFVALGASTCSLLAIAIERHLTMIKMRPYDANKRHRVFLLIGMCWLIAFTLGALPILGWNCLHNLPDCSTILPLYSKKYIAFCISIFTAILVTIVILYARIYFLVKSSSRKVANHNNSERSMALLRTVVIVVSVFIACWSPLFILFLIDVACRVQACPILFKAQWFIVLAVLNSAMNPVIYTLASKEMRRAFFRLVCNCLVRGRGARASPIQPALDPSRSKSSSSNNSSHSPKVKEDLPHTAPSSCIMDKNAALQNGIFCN
T5 sequence (Q9H228 whole entry): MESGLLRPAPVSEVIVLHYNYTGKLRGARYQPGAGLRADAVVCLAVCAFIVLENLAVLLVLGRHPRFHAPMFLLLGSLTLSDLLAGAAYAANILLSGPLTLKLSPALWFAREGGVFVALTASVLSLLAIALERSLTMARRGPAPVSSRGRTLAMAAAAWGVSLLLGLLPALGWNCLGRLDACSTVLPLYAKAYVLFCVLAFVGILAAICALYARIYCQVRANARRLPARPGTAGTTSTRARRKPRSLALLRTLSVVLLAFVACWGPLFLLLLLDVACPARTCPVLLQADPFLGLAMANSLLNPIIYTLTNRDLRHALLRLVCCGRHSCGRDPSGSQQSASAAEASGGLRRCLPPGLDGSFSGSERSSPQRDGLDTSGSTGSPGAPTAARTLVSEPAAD
T4 sequence (O95136 whole entry): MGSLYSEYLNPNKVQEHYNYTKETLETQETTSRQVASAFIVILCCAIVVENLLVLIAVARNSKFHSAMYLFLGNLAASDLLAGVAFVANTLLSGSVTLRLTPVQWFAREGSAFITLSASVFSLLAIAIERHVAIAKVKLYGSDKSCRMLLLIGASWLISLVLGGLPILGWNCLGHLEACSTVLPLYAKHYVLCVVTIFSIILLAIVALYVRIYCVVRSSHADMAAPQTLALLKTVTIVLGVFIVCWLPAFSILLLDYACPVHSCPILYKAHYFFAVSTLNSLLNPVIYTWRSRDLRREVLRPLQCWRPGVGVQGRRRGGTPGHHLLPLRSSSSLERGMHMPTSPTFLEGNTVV

In data set [1], `Cc1cc(S(=O)(=O)Nc2cccc(-c3cc(C)c(C(=O)N[C@@H](CCN)C(=O)O)c(C)c3)c2)c(C)cc1Cl` had a pIC50 of 8.68.

As to `COC(=O)[C@H](C)NC(=O)c1c(C)cc(-c2cccc(NS(=O)(=O)c3cc(C)c(Cl)cc3C)c2)cc1C`, the Activity with Rattus norvegicus [2] is given as 24%.

In the case of `COC(=O)[C@H](CCN(C)C)NC(=O)c1c(C)cc(-c2cccc(NS(=O)(=O)c3cc(C)c(Cl)cc3C)c2)cc1C`, the Activity in the data set with Rattus norvegicus [3] is recorded as 24%; with Rattus norvegicus [2], 15%.

Consider `Cc1cc(S(=O)(=O)Nc2cccc(-c3cc(C)c(C(=O)N[C@H]4CCNC4=O)c(C)c3)c2)c(C)cc1Cl`, for which the outcome with Rattus norvegicus [4] was inactive.

`COC(=O)[C@H](CN(C)C)N(C)C(=O)c1c(C)cc(-c2cccc(NS(=O)(=O)c3cc(C)c(Cl)cc3C)c2)cc1C` came in with a solubility in [5] below 4 µM. Besides, the Activity in the data set with Rattus norvegicus [2] is on record as 37%.

Consider `CCOC(=O)[C@H](CCN(C)C)N(C)C(=O)c1c(C)cc(-c2cccc(NS(=O)(=O)c3cc(C)c(Cl)cc3C)c2)cc1C`, for which, in data set [5], the solubility is below 4 µM. Besides, the figures for the Activity in the data set with Rattus norvegicus [6] and with Rattus norvegicus [7] were 28% and 48%, respectively.

The molecule `Cc1cc(S(=O)(=O)Nc2cccc(-c3cc(C)c(C(=O)N(C)[C@@H](C)C(=O)O)c(C)c3)c2)c(C)cc1Cl` had a pIC50 in data set [1] of 8.21. Also, in the data set on Rattus norvegicus [8], the Activity turned out to be 19%.

As to `Cc1cc(S(=O)(=O)Nc2cccc(-c3cc(C)c(C(=O)N(C)[C@H](CCN(C)C)C(=O)O)c(C)c3)c2)c(C)cc1Cl`, the pIC50 in data set [1] is 7.70.

Regarding `CN1CCN(c2nc(C3=C(c4c[nH]c5ccccc45)C(=O)NC3=O)c3ccccc3n2)CC1` [SOTRASTAURIN], the MST with Rattus norvegicus [9] was 7 days.

For the molecule `CCCCCCCCc1ccc(CCC(N)(CO)CO)cc1` [FINGOLIMOD], the results for the MST with Rattus norvegicus [10] and in the data set with Rattus norvegicus [11] were 38 days and above 68.5 days, respectively.

Turning to `CO[C@H]1C[C@@H]2CC[C@@H](C)[C@@](O)(O2)C(=O)C(=O)N2CCCC[C@H]2C(=O)O[C@H]([C@H](C)C[C@@H]2CC[C@@H](OCCO)[C@H](OC)C2)CC(=O)[C@H](C)/C=C(\C)[C@@H](O)[C@@H](OC)C(=O)[C@H](C)C[C@H](C)/C=C/C=C/C=C/1C` [EVEROLIMUS], in the data set on Rattus norvegicus [12], the MST amounted to 7 days.

As for `Cc1cc(S(=O)(=O)Nc2cccc(-c3cc(C)c(C(=O)N[C@@H](CCN(C)C)C(=O)O)c(C)c3)c2)c(C)cc1Cl`, the pIC50 in [1] is 7.92.

`Cc1cc(S(=O)(=O)Nc2cccc(-c3cc(C)c(C(=O)N(C)[C@@H](C)C(=O)OCCN(C)C)c(C)c3)c2)c(C)cc1Cl` came in with a solubility in data set [5] of 15 µM (≈ 9 µg/mL). Besides, the values for the Activity with Rattus norvegicus [6] and in the data set on Rattus norvegicus [7] were 25% and 49%, respectively.

Consider `Cc1cc(S(=O)(=O)Nc2cccc(-c3cc(C)c(C(=O)N(C)[C@@H](CCN(C)C)C(=O)O)c(C)c3)c2)c(C)cc1Cl`, for which the pEC50 was 5.92 in [13]; below 5.00 in [17]; below 5.00 in data set [19]; below 5.00 in [20]; below 5.00 in data set [21]. The pIC50 in data set [14] is below 5.00; in data set [1] it was 8.47; in [16], 6.10; in data set [18] it was below 5.00; in data set [22] it was 6.01. In addition, the pKd in [15] was 9.17.

Regarding `Cc1cc(S(=O)(=O)Nc2cccc(-c3cc(C)c(C(=O)N[C@@H](C)C(=O)O)c(C)c3)c2)c(C)cc1Cl`, the pIC50 in [1] is 8.59. Further, the Activity with Rattus norvegicus [23] came to 20%.

In data set [1], `Cc1cc(S(=O)(=O)Nc2cccc(-c3cc(C)c(C(=O)N(C)[C@@H](CN(C)C)C(=O)O)c(C)c3)c2)c(C)cc1Cl` showed a pIC50 of 8.08.

Turning to `COC(=O)[C@@H](CCN(C)C)N(C)C(=O)c1c(C)cc(-c2cccc(NS(=O)(=O)c3cc(C)c(Cl)cc3C)c2)cc1C`, the Activity in the data set on Rattus norvegicus [6] worked out at 67%.

In the case of `COC(=O)[C@H](CCN)NC(=O)c1c(C)cc(-c2cccc(NS(=O)(=O)c3cc(C)c(Cl)cc3C)c2)cc1C`, the Activity in the data set on Rattus norvegicus [2] was 76%.

As for `COC(=O)[C@H](C)N(C)C(=O)c1c(C)cc(-c2cccc(NS(=O)(=O)c3cc(C)c(Cl)cc3C)c2)cc1C`, in [5], the solubility was below 4 µM. For the same molecule, the Activity with Rattus norvegicus [2] amounted to 21%.

In general, pIC50 refers to −log10 of the IC50, conventionally taken in molar units. Lower therefore signals a large IC50. A word on the solubility: it is the dissolved amount per volume that the medium holds. Read a high solubility as a readily soluble substance. For orientation: pEC50 means the EC50 on a negative log10 scale, so that one unit is a factor of ten. A lower pEC50 goes with a high EC50. As usually defined, the pKd is the negative decadic logarithm of the Kd, by convention in mol/L. A lower pKd goes with a high Kd.
